Bioassay records deposited in PubChem by several laboratories.
T cruzi inh: blocks replication of Trypanosoma cruzi. inhibition, % (concentration not given with the values). AID 1885. 1.4% of 300,000 active. T. cruzi beta-gal in NIH3T3, luminescence, 90 h;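 active means mean inhibition across valid replicates above about 55%, limit read from the data; inconclusive means mean below that limit but half or more replicates reach it; inactive means mean below it, under half of replicates reach it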;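 further: signal also drops with host cell toxicity which is not excluded here; 0% = plate median of DMSO wells and 100% = zero luminescence signal; higher percent means less beta-gal luminescence so fewer parasites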
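Assay system: NIH/3T3 host cells with β-galactosidase reporter T. cruzi; input: 5,000 host fibroblasts per well; compound: single 50 nL compound addition per well in DMSO; timing: ≥90 h infection period, 3 h prior cell attachment; measured by: GalScreen β-gal luminescence, detergent lysis, 60 min; evaluation: percent inhibition of parasite-derived β-gal signal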
NALP1 yeast inh: inhibitors of NALP1 inflammasome in yeast; S. cerevisiae NALP1/ASC/caspase-1 growth, X-gal OD620, 72 h; inhibition, % at 10 µM; 0.61% of 280,000 active; in the data active means inhibition mostly above about 24%, no sharp cut-off; inactive means mostly below about 32%
Calb FLC: C. albicans growth modulation with fluconazole | 0.57% of 300,000 active | growth inhibition, % (test concentration not listed) | C. albicans CaCi-2 + fluconazole, Alamar Blue growth, 48 h;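 active means growth inhibition above about 58% in most replicates, limit read from the data, passing the limit was not always enough; inconclusive means exactly half the replicates above a set limit; inactive means most replicates below a set limit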;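 further: all wells also contain fluconazole at 8 µg/ml as a sub-toxic cotreatment; 0% = median of DMSO wells and 100% = median of geldanamycin control wells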
PolyA inh: blocks polyadenylation in yeast reporter cells | S. cerevisiae SKY197-pL101 polyadenylation reporter, beta-gal luminescence; efflux-impaired pdr1/pdr3 knockout yeast; score 100 = 6 SD above DMSO | 0.02% of 300,000 active | activity score, % at 12 µM;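 active means lowest replicate activity score at least 50, where 100 means six control SD above control mean; inconclusive means lowest score under 50 but half or more replicates reach 50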;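 further: yeast exposed to compound for 9 h at 30 °C; higher score means more reporter readthrough which indicates perturbed polyadenylation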
L major viab: reduces viability of Leishmania major promastigotes; resazurin fluorescence viability; inhibition, % at 10 µM; 9% of 200,000 active; in the data active means inhibition above about 50%;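 further: promastigotes grown with compound for 44 hours at 28 °C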
NALP3 yeast inh: inhibitors of NALP3 inflammasome in yeast; Yeast reconstituted NLRP3/ASC/caspase-1, beta-gal luminescence, 24 h; inhibition, % at 10 µM; 0.39% of 330,000 active;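 active means inhibition of 50% or more; inactive means inhibition below 50%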;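 further: plate controls were induced DMSO wells for no effect and uninduced yeast grown without galactose for full effect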
The depositor's hits bear a star; ? = inconclusive; · = no result shown. This is one part of a sample in which hits are shown more often than they occur.

SMILES	T cruzi inh	NALP1 yeast inh	Calb FLC	PolyA inh	L major viab	NALP3 yeast inh
Cc1cccc(NC(=S)N2CCN(Cc3ccc4c(c3)OCO4)CC2)c1C	-15	22	-7	-2	90*	28
COc1ccc(-c2cc(CNC(=O)CCl)on2)cc1	-13	3	-7	5	66*	7
O=C1C(Cl)=C(N2CCN(Cc3ccccc3)CC2)C(=O)N1Cc1ccccc1	33	2	2	-6	92*	16
COc1ccccc1/C=C/C(=O)NC(=S)Nc1ccc(S(=O)(=O)N(C)c2ccccc2)cc1	9	-3	0	-10	62*	15
CC1CCCN(CCOc2ccc3ccccc3c2Br)C1 (stereo not given)	37	14	0	-40	88*	21
COC(=O)c1ccccc1NC(=O)C1CCN(S(=O)(=O)c2cc(C)ccc2OC)CC1	6	7	2	0	76*	18
COc1ccc(NC(=S)N2CCN(Cc3ccc(C)cc3)CC2)cc1	-14	11	-11	9	62*	18
O=S(=O)(c1cccc2cccc(Cl)c12)N1CCCC1	0	3	2	-19	4	3
CCOC(=O)N1CCC(N2CCN(S(=O)(=O)CC)CC2)CC1	-10	8	-2	13	94*	6
CCN(CC)S(=O)(=O)c1ccc(NC(=O)C2CCCN(C(=O)c3ccc(Cl)cc3)C2)cc1 (stereo not given)	6	·	-2	8	97*	29
NC(=S)n1[nH]c(-c2ccc([N+](=O)[O-])cc2)c(N=Nc2cccc([N+](=O)[O-])c2)c1=O	-23	16	100*	-8	1	·
CCOc1ccc(C(=O)Nc2c(C(N)=O)oc3ccccc23)cc1	-1	13	-3	-24	8	19
CC(Oc1ccccc1)c1ccn[nH]1 (stereo not given)	-5	19	10	19	-4	7
O=C(N/N=C/c1ccc([N+](=O)[O-])o1)c1cc(-c2cccc(Br)c2)nc2ccccc12	63*	5	29	-13	100*	2
COc1cc(CNCCCN2CCOCC2)cc(Br)c1OCC(=O)N1CCCCC1	49	30*	-17	0	-4	-8
O=C(c1ccc(Cn2ccc([N+](=O)[O-])n2)cc1)N1CCN(Cc2ccccc2)CC1	10	-1	3	10	·	20
Cc1ccc(NC(=O)c2ccc(Nc3c([N+](=O)[O-])cc([N+](=O)[O-])cc3[N+](=O)[O-])cc2)cc1	59*	11	9	-48	100*	24
Cc1c(NC(=O)c2ccc3c(c2)OCO3)c(=O)n(-c2ccccc2)n1C	-13	22	-7	-6	-4	13
OCCCNCc1cccc2ccccc12	16	8	-5	-3	-6	8
Cc1ccc(Sc2ncccc2C(=O)NCC(c2ccc(F)cc2)N2CCOCC2)cc1C (stereo not given)	-3	·	-4	22	·	16
CS(=O)(=O)N(CC(=O)Nc1ccc(Br)cc1)C1CCCCC1	1	21	14	-2	·	7
CCC12CN3CC(CC)(CN(C1)C3c1ccc([N+](=O)[O-])o1)C2=O (stereo not given)	60*	15	3	-17	-6	22
Cn1c(C(=O)NCCN2CCOCC2)cc2sccc21	-17	3	-5	3	6	0
COc1ccccc1CNC(=O)[C@H](C)NC(=O)C1CCN(C(=O)[C@@H](N)C(C)C)CC1	10	-8	-2	-3	·	-11
Cc1ccc(S(=O)(=O)/N=C2/C=C(Sc3ncn[nH]3)C(=O)c3ccccc32)cc1	·	29	·	·	100*	·
SMILES	T cruzi inh	NALP1 yeast inh	Calb FLC	PolyA inh	L major viab	NALP3 yeast inh
COc1ccccc1C(=O)COC(=O)CNS(=O)(=O)c1ccc(C)c(C)c1	-2	·	-4	22	·	6
CC(C)(C)n1nnnc1C(c1ccccn1)N1CCN(C(c2ccccc2)c2ccccc2)CC1 (stereo not given)	32	-5	-14	6	27	3
CCOc1ccccc1N1CCN(C(=O)c2cc3cc(OC)ccc3[nH]2)CC1	7	5	21	-4	·	8
C/C(=N\N=C(N)N)c1cccc([N+](=O)[O-])c1	7	15	-4	14	64*	18
O=C(CC1Sc2ccccc2NC1=O)NCc1ccccc1 (stereo not given)	-2	-11	-2	2	·	8
CCOC(=O)c1[nH]c(CN2CCN(c3ccc(OC)cc3)CC2)c(C(=O)OCC)c1C	24	11	0	3	·	16
COc1cccc2cc(C(=O)NCc3ccc(Cl)cc3)c(=O)oc12	-9	37*	-1	-7	·	-6
Cc1ccc2nc(N(CCCN(C)C)C(=O)c3ccc(Br)s3)sc2c1	62*	15	17	9	32	22
COc1ccc(-n2c(-c3ccc(F)cc3)cnc2SCC(=O)NCc2ccco2)cc1	32	8	1	13	100*	7
Cc1ccc(CNC(=O)c2cc(=O)c3ccccc3o2)cc1	1	-8	-5	16	·	9
O=C(CSc1nnc(-c2cnccn2)n1Cc1ccco1)c1ccc2ccccc2c1	5	0	4	7	6	-3
CC(C)c1ccc2oc(-c3ccc(N)cc3)nc2c1	13	24	0	-5	-2	27
COc1ccc(/C=C2\SC(=O)N(CC(=O)NNC(=O)c3ccccc3O)C2=O)cc1OC	-3	17	105*	31	-11	4
O=C(CSc1nc2[nH]ncc2c(=O)n1-c1ccc(Cl)c(Cl)c1)NCc1ccccc1Cl	58*	-10	30	-4	77*	0
NC(=O)NOCc1ccc(Cl)cc1Cl	-8	31	-7	14	3	4
C=CCOC(=O)C1=C[C@H](c2csc3ccccc23)C[C@H](OCc2ccc(CO)cc2)O1	7	·	13	-2	·	24
Cc1ccc2cc(CN(CCCN(C)C)C(=S)NCc3ccccc3)c(=O)[nH]c2c1C	41	24	28	-3	95*	9
COc1ccc(CCn2c(NN)nc3c2c(=O)[nH]c(=O)n3C)cc1	-18	·	1	3	·	1
Cc1nc(NC2=NCN(Cc3ccccc3)CN2)nc2ccccc12	·	32*	·	·	·	·
CCC(C)NC(=O)c1cc(-c2ccc3c(c2)OCO3)on1 (stereo not given)	8	17	-5	8	·	11
Cc1ccc2[nH]c(=O)c(CN(Cc3ccco3)S(=O)(=O)c3c(C)ccc4nsnc34)cc2c1	32	-1	-5	5	-2	14
CCOc1ccc(CN2CCN(C3CCSCC3)CC2CCO)cc1 (stereo not given)	18	20	0	-2	73*	17
